Data reported in ChEMBL document CHEMBL1125815, “2-Phenyl-3H-imidazo[4,5-b]pyridine-3-acetamides as non-benzodiazepine anticonvulsants and anxiolytics” (J Med Chem, 1991).

Key:
[1] = biological target: GABA-A receptor; anion channel; assay: Displacement of [3H]-diazepam from GABA-A benzodiazepine receptor of rat cerebral cortex membrane; type: tissue-based
Procedure, shortened: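 Membranes skipped the freeze-thaw-wash cycles, so endogenous GABA was retained. Six concentrations (1 × 10^-5 – 1 × 10^-10 M), 30 min at 4 °C, glass-fiber filtration and scintillation counting. IC50 from log-logit regression.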

[2] = biological target: GABA-A receptor; anion channel; assay: Displacement of [3H]flunitrazepam from GABA-A benzodiazepine receptor of rat cerebral cortex membrane; type: tissue-based
Procedure, shortened: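 Rat cerebral cortex P2+P3 membranes (fresh tissue, two freeze-thaw-wash cycles to remove endogenous GABA), 0.4 mg protein. Incubated with 1 nM [3H]flunitrazepam and six concentrations (1 × 10^-5 – 1 × 10^-10 M) for 30 min at 4 °C. Filtered on GF/b filters and counted. […] IC50 from log-logit regression, mean of replicates.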

Mus musculus [3] = species on record: Mus musculus; assay: Anticonvulsant activity against pentylenetetrazole-induced clonic seizures in mice; type: functional
Procedure, shortened: (§1)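 Female adult ICR mice, groups of eight, given test compound ip (100 mg/kg screen) in 0.5% aqueous methylcellulose or vehicle. Challenged 30 min later with pentyletetrazole 80 mg/kg sc and scored for clonic seizures.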

Mus musculus [4] = assay: Compound was tested for anticonvulsant activity against pentylenetetrazole-induced clonic seizures in mice; conv = 'convulsant at 10 mg/kg'; type: functional, organism-based; design: dose 10 mg/kg; procedure, shortened: as §1
Mus musculus [5] = assay: Compound was tested for anticonvulsant activity against pentylenetetrazole-induced clonic seizures in mice on intraperitoneal administration; type: functional; conditions: ip; procedure, shortened: as §1
Mus musculus [6] = assay: Anticonvulsant activity against picrotoxin-induced clonic seizures in mice at 3.2 mg/kg sc; type: functional; conditions: route subcutaneous
Mus musculus [7] = assay: Compound was tested for anticonvulsant activity against bicuculline-induced clonic seizures in mice at 2.7 mg/kg sc; type: functional; conditions: route subcutaneous
Mus musculus [8] = species on record: Mus musculus; assay: Compound was tested for anticonvulsant activity against maximal electroshock-induced […] seizures in mice at 50mA, 200 ms; type: functional
Mus musculus [9] = assay: Compound was tested for anticonvulsant activity against pentylenetetrazole-induced clonic seizures in mice at 80 mg/kg sc; type: functional; conditions: route subcutaneous; procedure, shortened: as §1
[10] = Neurotoxicity against mice in rotarod test; type: toxicity, organism-based; conditions: mouse, in vivo
Procedure, shortened: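 Mice in groups of five, dosed ip 30 min before being placed on a knurled 28 mm rod rotating at 6 rpm. Failure to stay on for 1 min was scored as neurotoxic. ED50 and confidence limits were obtained by probit analysis.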

SMILES: O=C(O)CNC(=O)Cn1c(-c2ccc(Cl)cc2)nc2cccnc21
- IC50 [1]: 7.1 µM

SMILES: CN(C)C(=O)Cn1c(-c2ccc(Cl)cc2)nc2ccncc21
- IC50 [2]: > 10 µM

SMILES: C[C@H](C(=O)N(C)C)n1c(-c2ccc(Cl)cc2)nc2cccnc21
- IC50 [2]: > 10 µM
- ED50 (Mus musculus [3]; Mus musculus, read-out: ED50): 43.5 mg/kg

SMILES: O=C(Cn1c(-c2ccc(Cl)cc2)nc2cccnc21)Nc1cccnc1
- IC50 [1]: 0.23 µM
- ED50 (Mus musculus [3]; Mus musculus, read-out: ED50): 100 mg/kg

SMILES: CC(C)N(C(=O)Cn1c(-c2ccc(Cl)cc2)nc2cccnc21)C(C)C
- IC50 [2]: > 10 µM

SMILES: CN(C)C(=O)Cn1c(-c2cccc(Cl)c2)nc2cccnc21
- IC50 [1]: 2.4 µM
- ED50 (Mus musculus [3]): <100 mg/kg
- ED50 (Mus musculus [3]; Mus musculus, read-out: ED50): > 56.2 mg/kg

SMILES: CN(C)C(=O)Cn1c(-c2ccc(Cl)cc2Cl)nc2cccnc21
- IC50 [2]: > 10 µM
- ED50 (Mus musculus [4]): Convulsant

SMILES: O=C(Cn1c(-c2ccc(Cl)cc2)nc2cccnc21)Nc1ccncc1
- IC50 [2]: 0.47 µM

SMILES: CN1CCN(C(=O)Cn2c(-c3ccc(Cl)cc3)nc3cccnc32)CC1
- IC50 [2]: > 10 µM
- ED50 (Mus musculus [5]): 100 mg/kg

SMILES: COc1ccc(-c2nc3cccnc3n2CC(=O)N(C)C)cc1
- IC50 [2]: 8.5 µM
- ED50 (Mus musculus [3]; Mus musculus, read-out: ED50): 39.5 mg/kg

SMILES: CCN(CC)C(=O)Cn1c(-c2ccc(Cl)cc2)nc2cccnc21
- IC50 [2]: 1.8 µM
- ED50 (Mus musculus [3]; Mus musculus, read-out: ED50): 16 mg/kg

SMILES: CNC1=Nc2ccc(Cl)cc2C(c2ccccc2)=[N+]([O-])C1 [CHLORDIAZEPOXIDE]
- IC50 [2]: 0.71 µM
- ED50 (Mus musculus [3]; Mus musculus, read-out: ED50): 1.9 mg/kg

SMILES: CN(C)C(=O)Cn1c(-c2ccc(Cl)cc2)nc2ccc(Cl)nc21
- IC50 [2]: 0.46 µM
- ED50 (Mus musculus [3]; Mus musculus, read-out: ED50): 1.1 mg/kg

SMILES: CCC1(c2ccccc2)C(=O)NC(=O)NC1=O [PHENOBARBITAL]
- ED50 (Mus musculus [6]): 27.5 mg/kg
- ED50 (Mus musculus [7]): 37.7 mg/kg
- ED50 (Mus musculus [8]): 21.8 mg/kg
- ED50 (Mus musculus [9]): 13.2 mg/kg

SMILES: O=C(Cn1c(-c2ccc(Cl)cc2)nc2cccnc21)N1CCCC1
- IC50 [2]: 2.7 µM
- ED50 (Mus musculus [3]; Mus musculus, read-out: ED50): 17.9 mg/kg

SMILES: O=C(Cn1c(-c2ccc(Cl)cc2)nc2cccnc21)Nc1ccccn1
- IC50 [2]: 0.31 µM
- ED50 (Mus musculus [3]; Mus musculus, read-out: ED50): 100 mg/kg

SMILES: CN(C)C(=O)Cn1c(-c2ccc(Cl)cc2)nc2ccc(O)nc21
- IC50 [2]: 5.2 µM

SMILES: O=C(O)CCCNC(=O)Cn1c(-c2ccc(Cl)cc2)nc2cccnc21
- IC50 [2]: > 10 µM

SMILES: CC(=O)Oc1ccc2nc(-c3ccc(Cl)cc3)n(CC(=O)N(C)C)c2n1
- IC50 [2]: > 10 µM
- ED50 (Mus musculus [3]; Mus musculus, read-out: ED50): 100 mg/kg

SMILES: CC(=O)N1CCN(C(=O)Cn2c(-c3ccc(Cl)cc3)nc3cccnc32)CC1
- IC50 [2]: 6.4 µM
- ED50 (Mus musculus [5]): 100 mg/kg

SMILES: NC(=O)Cn1c(-c2ccc(Br)cc2)nc2cccnc21
- IC50 [2]: > 10 µM
- ED50 (Mus musculus [3]; Mus musculus, read-out: ED50): 17.8 mg/kg

SMILES: Cc1ccc(-c2nc3cccnc3n2CC(=O)N(C)C)cc1
- IC50 [2]: 1.75 µM
- ED50 (Mus musculus [3]; Mus musculus, read-out: ED50): 4.7 mg/kg

SMILES: C[C@@H](C(=O)N(C)C)n1c(-c2ccc(Cl)cc2)nc2cccnc21
- IC50 [2]: > 10 µM
- ED50 (Mus musculus [3]; Mus musculus, read-out: ED50): 31.6 mg/kg

SMILES: CCCN(CCC)C(=O)Cn1c(-c2ccc(Cl)cc2)nc2ccccc21
- IC50 [2]: 2.7 µM

SMILES: NC(=O)Cn1c(-c2ccc(Cl)cc2)nc2cccnc21
- IC50 [2]: 8 µM
- ED50 (Mus musculus [6]): 211 mg/kg
- ED50 (Mus musculus [7]): 174 mg/kg
- ED50 (Mus musculus [8]): 329 mg/kg
- ED50 (Mus musculus [3]; Mus musculus, read-out: ED50): 4.1 mg/kg
- TD50 [10]: > 1000 mg/kg

SMILES: CN(C)C(=O)Cn1c(-c2ccoc2)nc2cccnc21
- IC50 [2]: > 10 µM

SMILES: CN(C)C(=O)Cn1c(-c2ccc(Cl)cc2)nc2cc(Cl)cnc21
- IC50 [2]: > 10 µM
- ED50 (Mus musculus [3]; Mus musculus, read-out: ED50): 56.2 mg/kg

SMILES: CCCN(CCC)C(=O)Cn1c(-c2ccc(Cl)cc2)nc2cccnc21
- IC50 [2]: 0.38 µM
- ED50 (Mus musculus [3]; Mus musculus, read-out: ED50): 11 mg/kg

SMILES: Cc1ccc2nc(-c3ccc(Cl)cc3)n(CC(=O)N(C)C)c2n1
- IC50 [2]: 0.88 µM
- ED50 (Mus musculus [3]; Mus musculus, read-out: ED50): 2.5 mg/kg

SMILES: NC(=O)Cn1c(-c2ccc(Cl)cc2)nc2ncccc21
- IC50 [2]: > 10 µM

SMILES: NC(=O)Cn1c(-c2ccc(Cl)cc2)nc2ccc[n+]([O-])c21
- IC50 [2]: > 10 µM
- ED50 (Mus musculus [3]; Mus musculus, read-out: ED50): 52.1 mg/kg

SMILES: CN(C)C(=O)Cn1c(Cc2ccc(Cl)cc2)nc2cccnc21
- IC50 [2]: > 10 µM

SMILES: NC(=O)Cn1c(-c2ccc(F)cc2)nc2cccnc21
- IC50 [2]: > 10 µM

SMILES: CN(C)C(=O)Cn1c(-c2ccc(Cl)cc2)nc2c(Cl)ccnc21
- IC50 [2]: > 10 µM

SMILES: CN(C)C(=O)Cn1c(-c2ccc(Br)s2)nc2cccnc21
- IC50 [2]: 2.5 µM
- ED50 (Mus musculus [5]): 100 mg/kg

SMILES: CN(C)C(=O)Cn1c(-c2ccc(C(F)(F)F)cc2)nc2cccnc21
- IC50 [1]: 3.7 µM
- ED50 (Mus musculus [3]; Mus musculus, read-out: ED50): 3.2 mg/kg
